High-throughput results: PubChem, The Scripps Research Institute Molecular Screening Center
TRPML3 agonist – agonists of human TRPML3 channel; Q8TDD5; HEK293 TRPML3-YFP, Fluo-8 calcium fluorescence; 100% = the carbachol control signal; activation, % at 3 µM; 0.29% of 220,000 active; AID 1448;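 active = activation above its plate's cutoff, the mean activation of the plate's test wells plus 3 SD, cut at about 12% in these data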;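 note: 0% = DMSO only wells and 100% = carbachol wells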
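Material: HEK293 cells stably carrying human TRPML3-YFP; compound dosing: single dose, 3 µM final nominal compound, 0.3% DMSO final; incubation: 1-h 37 °C dye load, 5-s basal, 120-s post-compound reads; technique: Fluo-8 intracellular calcium fluorescence, excitation 470-495 nm, emission 515-575 nm; read-out basis: percent activation from peak-to-basal fluorescence ratio, scaled between DMSO and carbachol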
GPR7 antag – antagonists of human GPR7 (neuropeptides B/W receptor 1); P48145; GPR7-expressing cells, fluorescence antagonist assay; inhibition, % at 4.4 µM; 1.1% of 290,000 active; in the data active = inhibition above about 16%, passing the limit was not always enough;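 note: cells stimulated with the agonist NPW; 0% = agonist with vehicle and 100% = vehicle without agonist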
OX1R antag-1 – blocks the human orexin 1 receptor | O43613 | OX1R-expressing cells, FRET antagonist read-out | inhibition, % at 6.6 µM | 1.8% of 330,000 active | AID 485270; in the data active = inhibition mostly above about 38%, no sharp cut-off; inactive = mostly below about 40%;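 note: 0% = agonist challenge alone and 100% = reference antagonist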
Target sequence (O43613 whole entry, looked up): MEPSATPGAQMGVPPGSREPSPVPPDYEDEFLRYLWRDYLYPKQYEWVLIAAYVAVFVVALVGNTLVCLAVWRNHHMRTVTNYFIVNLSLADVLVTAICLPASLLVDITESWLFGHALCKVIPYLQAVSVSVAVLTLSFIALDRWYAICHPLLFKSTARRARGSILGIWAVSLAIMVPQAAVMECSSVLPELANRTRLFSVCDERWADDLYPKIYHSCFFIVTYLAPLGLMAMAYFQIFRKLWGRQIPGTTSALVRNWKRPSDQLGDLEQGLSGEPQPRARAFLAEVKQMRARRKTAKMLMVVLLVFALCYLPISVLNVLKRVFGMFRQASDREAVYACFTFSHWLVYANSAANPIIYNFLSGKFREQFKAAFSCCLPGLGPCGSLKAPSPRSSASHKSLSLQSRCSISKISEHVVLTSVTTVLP
OX1R antag-2 – antagonists of human orexin 1 receptor | O43613 | CHO/OX1R cells, Fluo-8 calcium fluorescence, orexin A | inhibition, % at 5 µM | 0.43% of 330,000 active | AID 434989;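 active = inhibition above its plate's threshold, mean inhibition of all tested compounds on the plate plus 3 SD, cut at about 37% in these data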;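 note: 0% = orexin A challenge wells and 100% = SB-334867-A antagonist wells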
zfTRPN1 agonist – agonists of zebrafish TRPN1 channel; activation, % at 3 µM; 0.18% of 220,000 active; AID 1424; HEK293 zebrafish TRPN1-YFP, Fluo-8 calcium fluorescence; 100% = response to 87 µM carbachol;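 active = activation above its plate's cutoff, the mean activation of test wells on that plate plus 3 SD, cut at about 19% in these data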;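 note: 0% = DMSO alone and 100% = 87 µM carbachol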
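Material – zebrafish TRPN1-YFP in HEK293 cells · Doses – 3 µM single point · Schedule – dye 1 h 37 °C plus 30 min RT · Signal – Fluo-8 calcium fluorescence, excitation 470-495 nm, emission 515-575 nm · Read-out – % activation versus carbachol response · Control set – carbachol high, DMSO low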
CHO parental Ca – counter-screen: ATP calcium response change in parental CHO cells. parental CHO-K1, ATP-induced calcium, Fluo-8 fluorescence. inhibition, % at 5.6 µM. 0.63% of 330,000 active. AID 463079;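 active = inhibition above that plate's mean sample inhibition plus 3 SD, cut at about 26% in these data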;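 note: 0% = ATP-challenged DMSO wells and 100% = DMSO wells without ATP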
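Measured by: calcium-sensitive Fluo-8 fluorescence / Test system: CHO parental line / Controls: ATP-challenged DMSO wells low, unchallenged DMSO wells high / Measure: % inhibition / Compound: single nominal dose of 5.6 µM per compound / Replicates: single well per compound, no replicates / Reagent: ATP as calcium-mobilizing challenge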
* hit, by the source's call. Most compounds without a hit are left out; they make up all but 3.2% or so of the library.

How did Cc1ccc(SCC(=O)Nc2cc([N+](=O)[O-])ccc2O)cc1 do in these assays?
TRPML3 agonist: 19*; GPR7 antag: -3; OX1R antag-1: 92; OX1R antag-2: 2; zfTRPN1 agonist: 24*; CHO parental Ca: 13

Results for COc1ccc(C(=O)Oc2cc(N)n(S(=O)(=O)c3ccc(C)cc3)n2)cc1 ?
GPR7 antag: 1; OX1R antag-1: 28; OX1R antag-2: -17; CHO parental Ca: -20

How did COc1ccc(N2C(=O)CSC2c2ccc(F)cc2)cc1 (centres undefined) do in these assays?
GPR7 antag: 11; OX1R antag-1: 5; OX1R antag-2: -7; CHO parental Ca: -1

Results for CCCCn1c(N)c(N(CC(C)C)C(=O)c2ccc(OCc3c(C)noc3C)cc2)c(=O)[nH]c1=O ?
OX1R antag-1: 21; OX1R antag-2: 5; CHO parental Ca: 12

What do the screens show for `Cc1cc(C)cc(NS(=O)(=O)c2cnc(Cl)c(Cl)c2)c1`?
TRPML3 agonist: -1; GPR7 antag: -11; OX1R antag-1: 30; OX1R antag-2: 52*; zfTRPN1 agonist: -2; CHO parental Ca: 95*

How did Cc1cc(C(=O)Cn2nc(C(=O)O)c3ccccc3c2=O)c(C)n1CCc1ccc(Cl)cc1 do in these assays?
TRPML3 agonist: 0; GPR7 antag: -12; OX1R antag-1: 49*; OX1R antag-2: 13; zfTRPN1 agonist: 0; CHO parental Ca: -15

What do the screens show for `O=C(NCc1ccco1)c1ccc2c(c1)S(=O)(=O)c1ccccc1C2=O`?
OX1R antag-1: 49; OX1R antag-2: -25; CHO parental Ca: -11

How did COc1cccc(CC2(CO)CCN(Cc3ccc4cccc(F)c4n3)CC2)c1 do in these assays?
TRPML3 agonist: 1; GPR7 antag: -3; OX1R antag-1: 22; OX1R antag-2: -23; zfTRPN1 agonist: 0; CHO parental Ca: -19

What do the screens show for `COCc1cc(C)nc2sc(C(=O)Nc3ccc(OC)cc3)c(N)c12`?
GPR7 antag: 1; OX1R antag-1: 32; OX1R antag-2: -26; CHO parental Ca: -14

Results for O=C(NCCc1cn2ccccc2n1)c1cc(COc2ccc3ncccc3c2)on1 ?
TRPML3 agonist: 5; GPR7 antag: -8; OX1R antag-1: 65*; OX1R antag-2: 47*; zfTRPN1 agonist: 9; CHO parental Ca: 47*

How did O=C1CC(NS(=O)(=O)c2ccccc2)CN1c1ccc2c(c1)OCCO2 (centres undefined) do in these assays?
OX1R antag-1: 13; OX1R antag-2: -28; CHO parental Ca: -16

What do the screens show for `CCN(CC(=O)Nc1c(F)cccc1F)C(=O)C1=COCCO1`?
OX1R antag-1: 7; OX1R antag-2: -6; CHO parental Ca: -6

What do the screens show for `Cc1ccc(CN=C(Nc2ccccc2)NC2CCCCC2)cc1`?
TRPML3 agonist: 1; GPR7 antag: 9; OX1R antag-1: 22; OX1R antag-2: -28; zfTRPN1 agonist: 3; CHO parental Ca: -30

What do the screens show for `Cc1ccc([C@@H]2CC=C(C(=O)O)[C@H](c3ccc(Br)cc3)N2S(=O)(=O)c2ccccc2C)cc1`?
OX1R antag-1: 39*; OX1R antag-2: 25; CHO parental Ca: -3

What do the screens show for `CCNc1ccc(C(=O)OCC(=O)NCc2ccc(C)cc2)cc1[N+](=O)[O-]`?
TRPML3 agonist: 0; GPR7 antag: -6; OX1R antag-1: 21; OX1R antag-2: -23; zfTRPN1 agonist: -2; CHO parental Ca: -16

Results for O=S(=O)(c1ccccc1)N1CCC(O)(CSc2ccc(F)cc2)CC1 ?
TRPML3 agonist: 5; GPR7 antag: 18*; OX1R antag-1: 33; OX1R antag-2: 5; zfTRPN1 agonist: 9; CHO parental Ca: -6

How did CCN(Cc1nc2cc(Cl)ccc2c(=O)[nH]1)C(=O)c1nn(C)c(=O)c2ccccc12 do in these assays?
OX1R antag-1: 38*; OX1R antag-2: -15; CHO parental Ca: -12

How did CCN(CC)S(=O)(=O)c1cccc(NC(=O)Nc2cccc(C(F)(F)F)c2)c1 do in these assays?
TRPML3 agonist: 5; GPR7 antag: 5; OX1R antag-1: 39*; OX1R antag-2: 20; zfTRPN1 agonist: 10; CHO parental Ca: 59*

How did O=C(CSc1nnc(-c2ccccc2O)o1)N1CCCCC1 do in these assays?
GPR7 antag: -9; OX1R antag-1: 12; OX1R antag-2: -27; CHO parental Ca: -10

How did OCCC1CN(CC(c2ccccc2)c2ccccc2)CCN1C1CCCC1 (centres undefined) do in these assays?
TRPML3 agonist: 0; GPR7 antag: 18; OX1R antag-1: 9; OX1R antag-2: -21; zfTRPN1 agonist: -2; CHO parental Ca: -18

What do the screens show for `O=C(O)c1ccc(C(=O)c2ccc3c(c2)C(=O)N(CC2CCCO2)C3=O)cc1` (centres undefined)?
TRPML3 agonist: 1; GPR7 antag: -9; OX1R antag-1: 56*; OX1R antag-2: -2; zfTRPN1 agonist: 3; CHO parental Ca: 1

Results for Cn1c(/C=C/c2cccc(Br)c2)nc2ccccc2c1=O ?
GPR7 antag: 4; OX1R antag-1: 60*; OX1R antag-2: 25; CHO parental Ca: -34

What do the screens show for `Cc1ccc(Cl)cc1N1CCN(C(=O)c2cc3c(=O)[nH]c4ccccc4c3n2C)CC1`?
TRPML3 agonist: 1; GPR7 antag: -3; OX1R antag-1: 17; OX1R antag-2: 40; zfTRPN1 agonist: 2; CHO parental Ca: 45*

How did c1nc2sc3c(c2c2nnnn12)CCCC3 do in these assays?
TRPML3 agonist: 1; GPR7 antag: 18*; OX1R antag-1: 15; OX1R antag-2: -16; zfTRPN1 agonist: 1; CHO parental Ca: -17

What do the screens show for `CCOC(OCC)c1cn(Cc2ccc(C(=O)c3ccccc3)cc2)nn1`?
GPR7 antag: 10; OX1R antag-1: 33; OX1R antag-2: 4; CHO parental Ca: 44*

How did N#Cc1nc(COc2ccc(Br)cc2)oc1N1CCN(Cc2ccccc2)CC1 do in these assays?
TRPML3 agonist: 1; GPR7 antag: 29*; zfTRPN1 agonist: 0

What do the screens show for `O=C(NC1CCCC1)c1cc(COc2ccc3ncccc3c2)on1`?
TRPML3 agonist: 4; GPR7 antag: 2; OX1R antag-1: 24; OX1R antag-2: 31; zfTRPN1 agonist: 13; CHO parental Ca: 52*

What do the screens show for `Cc1cccc(-n2c(SCC(=O)N3CC(=O)Nc4ccccc43)nc3ccccc3c2=O)c1`?
TRPML3 agonist: 6; GPR7 antag: 16; OX1R antag-1: 32; OX1R antag-2: -4; zfTRPN1 agonist: 10; CHO parental Ca: -18

Results for N#Cc1ccsc1NC(=O)c1ccc(Cl)c([N+](=O)[O-])c1 ?
TRPML3 agonist: 19*; GPR7 antag: 20*; OX1R antag-1: 88*; OX1R antag-2: 25; zfTRPN1 agonist: 30*; CHO parental Ca: 46*

What do the screens show for `COc1cc(C2Nc3ccc4ncccc4c3C3=C2C(=O)CCC3)cc(OC)c1O` (centres undefined)?
TRPML3 agonist: 0; GPR7 antag: -1; OX1R antag-1: 68*; OX1R antag-2: -14; zfTRPN1 agonist: 0; CHO parental Ca: -9
